ROMK mod: modulators of human ROMK potassium channel; P48048; B-score at 10 µM; 2% of 130,000 active; Tet-inducible ROMK, thallium flux fluorescence; actives lie on both sides;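 active means signal ratio slope over the read window, or its plate-corrected B-score, at least 3 SD from the plate mean, either direction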;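 further: B-score of the F/F0 ratio slope over 7 to 12 s after thallium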
14-3-3 Bad PPI: disrupts binding of bovine 14-3-3 zeta to phospho-Bad peptide; TR-FRET 14-3-3zeta/Dy647-pBad peptide displacement, 1 h; inhibition, % at 21.7 µM; 0.71% of 220,000 active;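 active means inhibition above about 70%, limit read from the data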
Cl transport mod: KCC2 (human) Cl- transport modulation; Q9H2X9; KCC2 cells, thallium flux FluoZin-2 fluorescence; B-score of Tl+ flux slope (higher = more flux/activation; lower = inhibition) at 10 µM; 2.2% of 190,000 active; AID 1456;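 active means thallium flux slope and its plate-corrected score both differing from the plate sample mean at a set confidence after two filtering rounds, in either direction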;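 further: slope of fluorescence scaled to starting intensity during 10 to 20 s after thallium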
NCF1 inh: inhibitors of human p47phox binding; P14598; p47phox/p22phox peptide binding, fluorescence polarization, 2 h; inhibition, % at 24.7 µM; 0.53% of 220,000 active;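 active means inhibition above about 30%, limit read from the data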
WT yeast gro inh: growth inhibition of WT yeast, mitochondrial fusion screen; mitochondrial fusion phenotypic screen, WT strain; inhibition, % at 10 µM; 2.1% of 190,000 active; AID 1362; in the data active means inhibition above about 58%; tested in S. cerevisiae
RBBP9 inh: blocks human serine hydrolase RBBP9 | O75884 | recombinant RBBP9, FP-Rh probe fluorescence polarization | inhibition, % at 7.94 µM | 0.2% of 220,000 active | AID 1515;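 active means inhibition above the campaign mean of all tested compounds plus 3 SD, cut at about 14% in these data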
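system = RBBP9 protein | input = RBBP9 at 2.5 µM in dispensed solution, before mixing | measured by = fluorescence polarization (mP), excitation 525 nm, emission 598 nm | incubation = enzyme-compound preincubation 30 min, then probe labeling 45 min, 25 °C | buffer or medium = Tris-NaCl-Pluronic buffer, pH 8.0 | compound = single dose 7.94 µM | also added = FP-Rh probe, 375 nM dispensing solution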
KCC2 sec1: KCC2 (human) modulation, secondary assay. shares compounds with Cl transport mod. 15% of 3,700 active. normalised thallium flux (F/F0 slope) at 10 µM. HEK293-KCC2, thallium flux, FluoZin2 fluorescence; active compounds read high;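 active means thallium flux slope above the same plate's solvent-only control mean plus 3 SD; inconclusive means the two replicate wells disagree; inactive means no significant difference from solvent-only control wells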
KCC2 bumet counter: bumetanide-insensitive thallium flux in KCC2 cells with ouabain, counter-screen; shares compounds with Cl transport mod; HEK293-KCC2 + bumetanide/ouabain, thallium flux FluoZin2; active compounds read high; normalized thallium flux at 10 µM; 49% of 3,700 active; AID 1714;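 active means thallium entry rate above the same plate's blocked-transporter control wells by more than 3 SD; inconclusive means the two repeat wells disagree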;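 further: raw slope of fluorescence over initial fluorescence between 10 and 20 s after thallium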
KCC2 sec2: KCC2 (human) modulation, second secondary assay; 23% of 3,700 active; shares compounds with Cl transport mod; normalized thallium flux at 10 µM; HEK293-KCC2, thallium flux FluoZin2 fluorescence; actives lie on both sides; F/F0 rise rate, 10–20 s post-thallium; AID 1715;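 active means thallium flux slope more than 3 SD above or below the plate's solvent-only control mean, mostly below; inconclusive means the two repeat wells disagreed; inactive means no significant shift from solvent-only controls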
HEK counter1: acts in parental HEK cells, KCC2 counter-screen. HEK293 parental cells, thallium flux FluoZin2, ouabain; baseline-ratio fluorescence slope, 10–20 s after thallium. thallium flux rate (normalised fluorescence) at 10 µM. AID 1716. shares compounds with Cl transport mod. 46% of 3,700 active;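 active means thallium flux rate significantly above the same plate's solvent-only control wells, beyond their mean plus 3 SD; inconclusive means the two replicate wells gave conflicting results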
KCC2 retest ouab: confirmation of human KCC2 modulators with ouabain; HEK293-KCC2, thallium flux FluoZin2 fluorescence; bidirectional: low = inhibitor, high = activator; shares compounds with Cl transport mod; AID 1717; raw Tl+ flux slope (below DMSO = inhibition, above = activation) at 10 µM; 48% of 3,700 active;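 active means thallium flux slope beyond 3 SD from same-plate DMSO control mean in most replicates, usually higher, sometimes lower; inconclusive means repeat tests gave conflicting results; inactive means no significant difference from controls in most replicates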;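 further: slope of initial-normalized fluorescence between seconds 10 and 20 after thallium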
HEK counter2: acts in parental HEK cells, second KCC2 counter-screen. thallium flux slope at 10 µM. AID 1718. HEK293 parental, thallium flux FluoZin-2 fluorescence slope. shares compounds with Cl transport mod. 33% of 3,700 active;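 active means thallium flux slope above the same plate's solvent-control mean plus 3 SD in both duplicate wells; inconclusive means duplicate wells that disagreed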;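 further: run without ouabain in cells lacking the KCC2 cotransporter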
Numbers stand for hits; - = inactive; ? = inconclusive; . = no result shown. Compounds with a hit are over-represented: about 5.8% of the library has one in this group of screens.

SMILES	ROMK mod	14-3-3 Bad PPI	Cl transport mod	NCF1 inh	WT yeast gro inh	RBBP9 inh	KCC2 sec1	KCC2 bumet counter	KCC2 sec2	HEK counter1	KCC2 retest ouab	HEK counter2
COc1cc2c(cc1OC)CN(C(=S)NC(=O)c1ccccc1)CC2	.	-	23	31	-	-	0.026	0.05	?	0.031	0.033	0.032
Cc1cnc(NC(=O)c2sc(Nc3ccccc3)nc2N)o1	-	-	-	-	.	-	.	.	.	.	.	.
CCN(CC)S(=O)(=O)c1cc(C(=O)OCC(=O)NC(=O)c2cccn2C)ccc1C	-	-	-	-	-	-	.	.	.	.	.	.
O=C(Nc1ccccc1)N(Cc1ccccc1)CC(O)C(F)(F)F (stereo unspecified)	.	-	-	-	-	-	.	.	.	.	.	.
CNC(=S)N(CCc1cccc(C)c1)Cc1cc2cc(OC)c(OC)cc2[nH]c1=O	.	-	-	-	-	-	.	.	.	.	.	.
N#Cc1cc(N)ccc1Sc1ccc(Cl)cc1	.	-	.	-	-	-	.	.	.	.	.	.
CCN(C(=S)NC(=O)C1CCCC1)C1CCCCC1	-	-	7.3	-	-	-	-	0.03	-	?	0.033	?
O=C(CSc1nnc(-c2cccs2)n1CC1CCCO1)c1cc2ccccc2o1 (stereo unspecified)	-	-	-3.3	-	-	-	-	-	-	-	-	-
CC1CCCCC1NC(=S)NC(=O)c1cccs1 (stereo unspecified)	.	-	117	-	.	-	0.027	0.14	-	0.058	0.064	0.017
CC(c1ccc(F)cc1)n1c(-c2cccs2)n[nH]c1=S (stereo unspecified)	-	-	5.2	-	-	-	-	0.017	-	0.014	?	0.016
CSc1ccccc1NC(=O)c1cc(C(C)C)on1	-	-	.	-	-	-	-	-	-	-	-	-
Cc1[nH]c2ccccc2c1C(=O)NS(=O)(=O)Nc1ccc(F)cc1	-	-	-	-	-	-	.	.	.	.	.	.
CN(c1ccccc1)S(=O)(=O)c1cccc(NC(=O)c2cc(=O)c3ccccc3o2)c1	-	-	-	-	-	-	.	.	.	.	.	.
O=C(N/N=C/c1ccc(Br)s1)c1ccco1	.	-	7.05	-	.	-	-	0.0108	-	0.0163	-	0.0132
CCc1nn(CCCC(=O)N2CCc3ccccc3C2)c(=O)c2cc3occc3n12	-	-	-5.8	-	-	-	-	-	-	-	0.014	-
CCOc1ccc(N(CC(=O)Nc2c(C)n(C)n(-c3ccccc3)c2=O)S(=O)(=O)c2ccccc2)cc1	-	-	-2.8	-	-	-	-	-	-	-	-	-
CC1=CSC2=NC(=O)/C(=C\c3cccn3-c3ccccc3)C(=N)N12	-	-	-	-	-	-	.	.	.	.	.	.
CCCc1cc2c(cc1NC(=O)c1ccco1)OCO2	-	-	-	-	-	-	.	.	.	.	.	.
CC1(C)CC(=O)C(C(=O)CCCCC(=O)C2C(=O)CC(C)(C)CC2=O)C(=O)C1	-	-	4.4	-	-	-	-	-	-	-	-	-
Cc1c(Cl)cccc1NC(=S)NCC(C)C	-	-	-	-	-	-	.	.	.	.	.	.
CCCN1CCN(C(=S)Nc2ccc([N+](=O)[O-])cc2)CC1	.	-	-	-	-	-	.	.	.	.	.	.
O=C(NC(=S)NCCO)c1sc2ccccc2c1Cl	-	-	3.7	-	-	-	-	0.011	-	0.015	-	-
CCC1CCc2[nH]nc(C(=O)O)c2C1 (stereo unspecified)	-	-	4.28	-	-	-	-	-	-	-	-	-
O=C(NNC(=O)c1ccc(Cl)cc1Cl)c1csc(-c2cccnc2)n1	.	-	8.1	-	.	-	-	0.018	-	0.015	?	0.018
Cc1ccc(SCCNC(=O)/C=C/c2cccc([N+](=O)[O-])c2)cc1	-	-	-4.48	-	-	-	-	-	-	-	0.0148	-
SMILES	ROMK mod	14-3-3 Bad PPI	Cl transport mod	NCF1 inh	WT yeast gro inh	RBBP9 inh	KCC2 sec1	KCC2 bumet counter	KCC2 sec2	HEK counter1	KCC2 retest ouab	HEK counter2
Cc1cc(-c2nnc(SCC(=O)NC3CCCC3)o2)no1	-	-	7.1	-	-	-	-	-	-	-	-	-
N#Cc1nc(-c2ccc(F)cc2)oc1N1CCCC1	-	-	-5.65	-	-	-	-	-	-	-	-	-
Cc1nc2cc(C(=O)N3c4ccccc4CC3C)ccc2s1 (stereo unspecified)	.	-	.	-	-	-	?	-	-	-	0.0196	?
COc1ccc(S(=O)(=O)N(CCc2ccccc2)CC(N)=O)cc1	-	-	-	-	-	-	.	.	.	.	.	.
COC(=O)c1ccc(NC(=S)NN2CCCCC2c2cccnc2)cc1 (stereo unspecified)	.	-	-	-	.	-	.	.	.	.	.	.
CC(C)N1CCc2c(sc(NC(=O)CCc3ccccc3)c2C(N)=O)C1	-	-	-	-	-	-	.	.	.	.	.	.
COC(=O)c1sccc1NS(=O)(=O)c1ccc(OC)cc1	-	-	.	-	-	-	-	0.013	-	0.012	?	0.015
O=C(NC(=S)Nc1ccc(Br)cn1)c1cccs1	-	-	7.7	-	-	-	-	0.024	-	0.017	0.033	0.018
O=C(NC(=S)Nc1cccc([N+](=O)[O-])c1)c1ccco1	-	-	28	-	-	-	0.022	0.079	?	?	0.062	0.025
NC(=O)c1ccc(F)cc1	-	-	-	-	-	-	-	-	-	-	-	-
COc1ccc(NC(=O)c2ccccc2C)c(OC)c1	.	-	-	-	-	-	.	.	.	.	.	.
N#CCSc1ncccc1-c1nc2ccccc2[nH]1	-	-	-	-	-	-	.	.	.	.	.	.

Screens (PubChem)
